Data taken from ChEMBL document CHEMBL3351726 (J Med Chem, 2014).
Residues, ends and D or L forms follow the SMILES beside them.

Experiments:
[1] = Retention time of the compound measured over 30 mins at flow rate of 1 mL/min by HPLC; type: physicochemical; settings: 0.5 h
Outline: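 Reversed-phase analytical HPLC or LC−MS on a SymmetryShield RP18 column (5 μm, 4.6 × 150 mm). Gradient 10−60% B over 30 min at 1 mL/min; A = 0.1% TFA in water, B = 0.1% TFA in acetonitrile.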

[2] = biological target: Sodium channel protein type 9 subunit alpha (Homo sapiens, UniProt Q15858); experiment: Inhibition of human Nav1.7 expressed in HEK-293 cells at -130 to -110 mV holding potential by whole-cell voltage clamp analysis; type: cell-based, HEK293
[3] = Retention time of the compound measured over 15 mins at flow rate of 1 mL/min by HPLC
HEK293 = experiment: Selectivity ratio of IC50 for rat Nav1.2 expressed in HEK-293 cells to IC50 for human Nav1.7 expressed in HEK-293 cells; type: cell-based

Sodium channel protein type 9 subunit alpha, sequence (Q15858 whole entry): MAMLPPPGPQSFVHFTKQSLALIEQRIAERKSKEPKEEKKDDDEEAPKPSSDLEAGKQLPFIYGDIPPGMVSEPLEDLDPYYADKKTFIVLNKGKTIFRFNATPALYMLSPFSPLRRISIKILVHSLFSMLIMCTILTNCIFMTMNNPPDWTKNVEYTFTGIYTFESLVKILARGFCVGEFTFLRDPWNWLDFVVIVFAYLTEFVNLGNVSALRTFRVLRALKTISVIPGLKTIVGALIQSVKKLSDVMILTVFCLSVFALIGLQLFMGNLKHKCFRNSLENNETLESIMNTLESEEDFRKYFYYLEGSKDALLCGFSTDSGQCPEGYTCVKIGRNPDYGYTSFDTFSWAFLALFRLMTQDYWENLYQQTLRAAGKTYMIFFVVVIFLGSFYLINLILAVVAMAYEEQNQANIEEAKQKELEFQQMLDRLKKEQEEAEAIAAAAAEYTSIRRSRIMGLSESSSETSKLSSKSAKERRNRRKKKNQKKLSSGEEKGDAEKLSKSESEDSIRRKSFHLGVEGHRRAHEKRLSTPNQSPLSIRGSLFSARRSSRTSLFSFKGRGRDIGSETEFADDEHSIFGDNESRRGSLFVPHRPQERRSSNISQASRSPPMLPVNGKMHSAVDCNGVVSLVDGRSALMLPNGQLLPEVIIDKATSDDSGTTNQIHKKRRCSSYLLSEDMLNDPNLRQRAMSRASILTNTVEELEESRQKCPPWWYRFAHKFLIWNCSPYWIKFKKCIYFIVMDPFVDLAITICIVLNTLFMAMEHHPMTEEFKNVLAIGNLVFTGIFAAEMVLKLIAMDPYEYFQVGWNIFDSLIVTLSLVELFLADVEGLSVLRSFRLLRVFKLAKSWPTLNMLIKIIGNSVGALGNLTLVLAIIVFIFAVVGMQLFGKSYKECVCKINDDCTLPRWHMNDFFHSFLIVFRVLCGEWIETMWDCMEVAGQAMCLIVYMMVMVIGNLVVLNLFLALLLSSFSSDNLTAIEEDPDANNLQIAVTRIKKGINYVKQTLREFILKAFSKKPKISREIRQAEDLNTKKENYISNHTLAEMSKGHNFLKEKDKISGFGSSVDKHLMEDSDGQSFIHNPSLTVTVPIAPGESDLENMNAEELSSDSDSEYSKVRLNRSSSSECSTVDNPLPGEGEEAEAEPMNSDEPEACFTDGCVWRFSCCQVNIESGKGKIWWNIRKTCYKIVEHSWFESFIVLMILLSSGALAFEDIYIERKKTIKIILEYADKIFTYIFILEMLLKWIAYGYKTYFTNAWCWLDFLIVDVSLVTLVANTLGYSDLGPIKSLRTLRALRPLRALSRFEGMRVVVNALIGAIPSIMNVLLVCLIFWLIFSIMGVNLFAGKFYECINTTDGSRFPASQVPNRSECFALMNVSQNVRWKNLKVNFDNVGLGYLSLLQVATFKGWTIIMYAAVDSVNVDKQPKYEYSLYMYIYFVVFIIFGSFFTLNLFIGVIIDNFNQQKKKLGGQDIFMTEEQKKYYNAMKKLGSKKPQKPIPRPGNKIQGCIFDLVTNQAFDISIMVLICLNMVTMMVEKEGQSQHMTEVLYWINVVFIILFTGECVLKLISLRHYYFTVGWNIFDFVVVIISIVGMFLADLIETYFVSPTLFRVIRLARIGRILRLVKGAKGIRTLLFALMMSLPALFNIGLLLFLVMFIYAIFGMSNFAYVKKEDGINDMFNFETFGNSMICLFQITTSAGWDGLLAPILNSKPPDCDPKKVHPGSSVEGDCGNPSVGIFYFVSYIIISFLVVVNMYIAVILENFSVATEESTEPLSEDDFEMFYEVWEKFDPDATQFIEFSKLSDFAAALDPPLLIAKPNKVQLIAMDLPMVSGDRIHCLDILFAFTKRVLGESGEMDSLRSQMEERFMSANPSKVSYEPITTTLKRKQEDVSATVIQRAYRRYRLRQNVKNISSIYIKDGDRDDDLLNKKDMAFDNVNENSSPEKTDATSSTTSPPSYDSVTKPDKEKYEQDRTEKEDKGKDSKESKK

SMILES	Retention_time [1]	IC50 [2]	Retention_time [3]	Ratio IC50 (HEK293)
CSCC[C@@H]1NC(=O)[C@H](Cc2c[nH]c3ccccc23)NC(=O)[C@H](CCCCN)NC(=O)[C@H](CCC(N)=O)NC(=O)[C@@H](NC(=O)[C@@H](N)Cc2ccc(O)cc2)CSSC[C@@H]2NC(=O)[C@@H]3CSSC[C@@H](C(=O)N[C@@H](CCCCN)C(=O)N[C@@H](CCCCN)C(=O)N[C@@H](CCCCN)C(=O)N[C@@H](CC(C)C)C(=O)N[C@@H](Cc4c[nH]c5ccccc45)C(=O)O)NC(=O)[C@H](Cc4c[nH]c5ccccc45)NC(=O)[C@H](CC(C)C)NC(=O)[C@H](CCC(=O)O)NC(=O)[C@H](CSSC[C@H](NC(=O)[C@H]([C@@H](C)O)NC(=O)[C@H](Cc4c[nH]c5ccccc45)NC1=O)C(=O)N[C@@H](CC(=O)O)C(=O)N[C@@H](CO)C(=O)N[C@@H](CCC(=O)O)C(=O)N[C@@H](CCCNC(=N)N)C(=O)N[C@@H](CCCCN)C(=O)N3)NC(=O)[C@H](C(C)C)NC(=O)[C@H](Cc1ccc(O)cc1)NC(=O)CNC(=O)[C@H](CCC(=O)O)NC2=O	14.36 min	> 3000 nM	9.09 min	
CSCC[C@@H]1NC(=O)[C@H](Cc2c[nH]c3ccccc23)NC(=O)[C@H](CCCCN)NC(=O)[C@H](CCC(N)=O)NC(=O)[C@@H](NC(=O)[C@@H](N)Cc2ccc(O)cc2)CSSC[C@@H]2NC(=O)[C@@H]3CSSC[C@@H](C(=O)N[C@@H](CCCCN)C(=O)N[C@@H](CCCCN)C(=O)N[C@@H](CCCCN)C(=O)N[C@@H](CC(C)C)C(=O)N[C@@H](Cc4c[nH]c5ccccc45)C(=O)O)NC(=O)[C@H](Cc4c[nH]c5ccccc45)NC(=O)[C@H](CC(C)C)NC(=O)[C@H](CCCNC(=N)N)NC(=O)[C@H](CSSC[C@H](NC(=O)[C@H]([C@@H](C)O)NC(=O)[C@H](Cc4c[nH]c5ccccc45)NC1=O)C(=O)N[C@@H](CC(=O)O)C(=O)N[C@@H](CCC(=O)O)C(=O)N[C@@H](CCC(=O)O)C(=O)N[C@@H](CCCNC(=N)N)C(=O)N[C@@H](CCCCN)C(=O)N3)NC(=O)[C@H](C(C)C)NC(=O)[C@H](CC(C)C)NC(=O)CNC(=O)[C@H](CCC(=O)O)NC2=O (HELM PEPTIDE1{Y.C.Q.K.W.M.W.T.C.D.E.E.R.K.C.C.E.G.L.V.C.R.L.W.C.K.K.K.L.W}$PEPTIDE1,PEPTIDE1,2:R3-16:R3|PEPTIDE1,PEPTIDE1,9:R3-21:R3|PEPTIDE1,PEPTIDE1,15:R3-25:R3$$$V2.0)	14.78 min	293 nM	8.66 min	
[H][C@]12CSSC[C@@H](C(=O)N[C@@H](CCCCN)C(=O)N[C@@H](CCCCN)C(=O)N[C@@H](CCCCN)C(=O)N[C@@H](CC(C)C)C(=O)N[C@@H](Cc3c[nH]c4ccccc34)C(=O)O)NC(=O)[C@H](Cc3c[nH]c4ccccc34)NC(=O)[C@H](CC(C)C)NC(=O)[C@H](CCCNC(=N)N)NC(=O)[C@]3([H])CSSC[C@]([H])(NC(=O)[C@]([H])([C@@H](C)O)NC(=O)[C@H](Cc4c[nH]c5ccccc45)NC(=O)[C@H](CCSC)NC(=O)[C@H](Cc4c[nH]c5ccccc45)NC(=O)[C@H](CCCCN)NC(=O)[C@H](CCC(N)=O)NC(=O)[C@@H](NC(=O)[C@@H](N)Cc4ccc(O)cc4)CSSC[C@]([H])(NC1=O)C(=O)N[C@@H](CCC(=O)O)C(=O)NCC(=O)N[C@@H](CC(C)C)C(=O)N[C@@H](C(C)C)C(=O)N3)C(=O)N[C@@H](CC(=O)O)C(=O)N[C@@H](CO)C(=O)N[C@@H](C)C(=O)N[C@@H](CCCNC(=N)N)C(=O)N[C@@H](CCCCN)C(=O)N2 (HELM PEPTIDE1{Y.C.Q.K.W.M.W.T.C.D.S.A.R.K.C.C.E.G.L.V.C.R.L.W.C.K.K.K.L.W}$PEPTIDE1,PEPTIDE1,2:R3-16:R3|PEPTIDE1,PEPTIDE1,9:R3-21:R3|PEPTIDE1,PEPTIDE1,15:R3-25:R3$$$V2.0)	16.59 min		9.86 min	24
CC[C@H](C)[C@H](NC(=O)[C@](C)(CC(C)C)NC(=O)[C@H](CCCCN)NC(=O)[C@H](CCCCN)NC(=O)[C@H](CCCCN)NC(=O)[C@@H]1CSSC[C@@H]2NC(=O)[C@H](CCCCN)NC(=O)[C@H](CCCNC(=N)N)NC(=O)[C@H](C)NC(=O)[C@H](CO)NC(=O)[C@H](CC(=O)O)NC(=O)[C@@H]3CSSC[C@H](NC(=O)[C@H](C(C)C)NC(=O)[C@H](CC(C)C)NC(=O)CNC(=O)[C@H](CCC(=O)O)NC(=O)[C@H](CSSC[C@H](NC(=O)[C@@H](N)Cc4ccc(O)cc4)C(=O)N[C@@H](CCC(N)=O)C(=O)N[C@@H](CCCCN)C(=O)N[C@@H](Cc4c[nH]c5ccccc45)C(=O)N[C@@H](CCSC)C(=O)N[C@@H](Cc4c[nH]c5ccccc45)C(=O)N[C@@H]([C@@H](C)O)C(=O)N3)NC2=O)C(=O)N[C@@H](CCCNC(=N)N)C(=O)N[C@@H](CC(C)C)C(=O)N[C@@H](Cc2c[nH]c3ccccc23)C(=O)N1)C(=O)O (HELM PEPTIDE1{Y.C.Q.K.W.M.W.T.C.D.S.A.R.K.C.C.E.G.L.V.C.R.L.W.C.K.K.K.[CC(C)C[C@](C)(N[*:1])C(=O)[*:2]].I}$PEPTIDE1,PEPTIDE1,2:R3-16:R3|PEPTIDE1,PEPTIDE1,9:R3-21:R3|PEPTIDE1,PEPTIDE1,15:R3-25:R3$$$V2.0)	14.87 min		9.03 min	34.2
[H][C@]12CSSC[C@@H](C(=O)N[C@@H](CCCCN)C(=O)N[C@@H](CCCCN)C(=O)N[C@@H](CCCCN)C(=O)N[C@@](C)(CC(C)C)C(=O)N[C@@H](Cc3c[nH]c4ccccc34)C(=O)O)NC(=O)[C@H](Cc3c[nH]c4ccccc34)NC(=O)[C@H](CC(C)C)NC(=O)[C@H](CCCNC(=N)N)NC(=O)[C@]3([H])CSSC[C@]([H])(NC(=O)[C@]([H])([C@@H](C)O)NC(=O)[C@H](Cc4c[nH]c5ccccc45)NC(=O)[C@H](CCSC)NC(=O)[C@H](Cc4c[nH]c5ccccc45)NC(=O)[C@H](CCCCN)NC(=O)[C@H](CCC(N)=O)NC(=O)[C@@H](NC(=O)[C@@H](N)Cc4ccc(O)cc4)CSSC[C@]([H])(NC1=O)C(=O)N[C@@H](CCC(=O)O)C(=O)NCC(=O)N[C@@H](CC(C)C)C(=O)N[C@@H](C(C)C)C(=O)N3)C(=O)N[C@@H](CC(=O)O)C(=O)N[C@@H](CO)C(=O)N[C@@H](C)C(=O)N[C@@H](CCCNC(=N)N)C(=O)N[C@@H](CCCCN)C(=O)N2 (HELM PEPTIDE1{Y.C.Q.K.W.M.W.T.C.D.S.A.R.K.C.C.E.G.L.V.C.R.L.W.C.K.K.K.[CC(C)C[C@](C)(N[*:1])C(=O)[*:2]].W}$PEPTIDE1,PEPTIDE1,2:R3-16:R3|PEPTIDE1,PEPTIDE1,9:R3-21:R3|PEPTIDE1,PEPTIDE1,15:R3-25:R3$$$V2.0)	15.29 min		9.28 min	3.5
[H][C@]12CSSC[C@@H](C(=O)N[C@@H](CCCCN)C(=O)N[C@@H](CCCCN)C(=O)N[C@@H](CCCCN)C(=O)N(C)[C@@H](CC(C)C)C(=O)N[C@H](C(=O)O)[C@@H](C)CC)NC(=O)[C@H](Cc3c[nH]c4ccccc34)NC(=O)[C@H](CC(C)C)NC(=O)[C@H](CCCNC(=N)N)NC(=O)[C@]3([H])CSSC[C@]([H])(NC(=O)[C@]([H])([C@@H](C)O)NC(=O)[C@H](Cc4c[nH]c5ccccc45)NC(=O)[C@H](CCSC)NC(=O)[C@H](Cc4c[nH]c5ccccc45)NC(=O)[C@H](CCCCN)NC(=O)[C@H](CCC(N)=O)NC(=O)[C@@H](NC(=O)[C@@H](N)Cc4ccc(O)cc4)CSSC[C@]([H])(NC1=O)C(=O)N[C@@H](CCC(=O)O)C(=O)NCC(=O)N[C@@H](CC(C)C)C(=O)N[C@@H](C(C)C)C(=O)N3)C(=O)N[C@@H](CC(=O)O)C(=O)N[C@@H](CO)C(=O)N[C@@H](C)C(=O)N[C@@H](CCCNC(=N)N)C(=O)N[C@@H](CCCCN)C(=O)N2 (HELM PEPTIDE1{Y.C.Q.K.W.M.W.T.C.D.S.A.R.K.C.C.E.G.L.V.C.R.L.W.C.K.K.K.[meL].I}$PEPTIDE1,PEPTIDE1,2:R3-16:R3|PEPTIDE1,PEPTIDE1,9:R3-21:R3|PEPTIDE1,PEPTIDE1,15:R3-25:R3$$$V2.0)	14.4 min		8.79 min	2.8
CSCC[C@@H]1NC(=O)[C@H](Cc2c[nH]c3ccccc23)NC(=O)[C@H](CCCCN)NC(=O)[C@H](CCC(N)=O)NC(=O)[C@@H](NC(=O)[C@@H](N)Cc2ccc(O)cc2)CSSC[C@@H]2NC(=O)[C@@H]3CSSC[C@@H](C(=O)N[C@@H](CCCCN)C(=O)N[C@@H](CCCCN)C(=O)N[C@@H](CCCCN)C(=O)N(C)[C@@H](CC(C)C)C(=O)N[C@@H](Cc4c[nH]c5ccccc45)C(=O)O)NC(=O)[C@H](Cc4c[nH]c5ccccc45)NC(=O)[C@H](CC(C)C)NC(=O)[C@H](CCCNC(=N)N)NC(=O)[C@H](CSSC[C@H](NC(=O)[C@H]([C@@H](C)O)NC(=O)[C@H](Cc4c[nH]c5ccccc45)NC1=O)C(=O)N[C@@H](CC(=O)O)C(=O)N[C@@H](CO)C(=O)N[C@@H](C)C(=O)N[C@@H](CCCNC(=N)N)C(=O)N[C@@H](CCCCN)C(=O)N3)NC(=O)[C@H](C(C)C)NC(=O)[C@H](CC(C)C)NC(=O)CNC(=O)[C@H](CCC(=O)O)NC2=O (HELM PEPTIDE1{Y.C.Q.K.W.M.W.T.C.D.S.A.R.K.C.C.E.G.L.V.C.R.L.W.C.K.K.K.[meL].W}$PEPTIDE1,PEPTIDE1,2:R3-16:R3|PEPTIDE1,PEPTIDE1,9:R3-21:R3|PEPTIDE1,PEPTIDE1,15:R3-25:R3$$$V2.0)	15.1 min		9.04 min	2.8
